# Sampled rows, rich in hits. Any-hit rate of the full collection: about 1.9%.
# Arrestin-AP2 inh – human beta-arrestin and AP2 interaction inhibition; FITC-arrestin peptide / GST-AP2 beads, flow cytometry; AP2 beta2 appendage carries R879A mutation; inhibition, % at 10 µM; hit rate 0.31% among 340,000; AID 504490;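 active means inhibition above a set limit, near 3 SD of compounds lacking own fluorescence, cut at about 54% in these data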;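 further: plate controls were DMSO wells for no effect and 5 µM unlabelled arrestin peptide for full effect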
#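 Assay system: GST-AP2 R879A bound to glutathione beads, E. coli-expressed; Medium: PBS with 0.05% Tween 20 and 0.1% BSA; Also added: fluorescein-tagged arrestin peptide at 50 nM final; Timing: 12 min plus 1 h, RT; Measured by: flow cytometry, FL1 (488/535 nm); Evaluation: percent drop in bead-associated FITC signal.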
# proCasp3 act – activators of human procaspase-3 | P42574 | hit rate 0.11% among 330,000 | activation, % at 8.5 µM | recombinant procaspase-3 D3A, Ac-DEVD-pNA absorbance 405 nm;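 active means activation above the mean of all tested compounds plus 3 SD, cut at about 21% in these data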;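 further: 0% = DMSO alone and 100% = DMSO wells spiked with extra 5 µM PC-3 D3A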
#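 Evaluation: percent activation relative to control range; Material: Procaspase-3 D3A mutant, all three cleavage aspartates alanine; Compound: single dose, 8.5 µM nominal compound, 0.8% DMSO; Replication: one well per compound; Signal: absorbance at 405 nm, 0 and 120 min; Schedule: 1 h preincubation plus 2 h reaction at 25 °C.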
# proCasp7 act – activates human procaspase-7, counter-screen for procaspase-3 activators; P55210; recombinant procaspase-7, Ac-DEVD-pNA absorbance 405 nm; D23A/D198A/D206A triple mutant, cannot self-cleave; scale: DMSO 0, 5 µM enzyme 100; activation, % at 8.5 µM; hit rate 0.093% among 330,000;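 active means percent activation above the screen-wide mean plus 3 SD, cut at about 25% in these data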
#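 Assay system: Uncleavable procaspase-7 mutant enzyme; Input: 2 µM procaspase-7 mutant as dispensed; Also added: DEVD-pNA substrate; Medium: Zinc-free HEPES pH 7.4 with 300 mM NaCl, 0.01% Triton X-100; Timing: 1 h compound preincubation, 2 h substrate cleavage, 25 °C; Measured by: Epi-absorbance of released pNA at 405 nm, two timepoints.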
# PLCb3 inh – PLC-beta3 (human) inhibition, primary screen. Q01970. Purified PLC-beta3, fluorogenic substrate, fluorescence. inhibition, % at 12.2 µM. hit rate 0.18% among 370,000. AID 720704; in the data active means inhibition above about 11%;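 further: 0% = median of compound wells on plate and 100% = full blocker control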
# HGIII-sPLA2 inh – Blocks human group III sPLA2 activity; Q9NZ20; QFRET BODIPY PC-A2 liposome hydrolysis, fluorescence; inhibition, % at 12.2 µM; hit rate 0.56% among 370,000;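 active means inhibition above mean plus 3 SD of compounds lying within the high and low control bounds, cut at about 19% in these data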;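 further: 0% = median of test compound wells and 100% = no enzyme DMSO wells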
# PLCg1 inh – blocks human PLC-gamma1 enzyme activity. P19174. hit rate 0.84% among 370,000. purified PLC-gamma1, fluorogenic substrate, fluorescence. inhibition, % at 12.2 µM
# PLCgamma1 ctr – counter-screen for PLC-beta3 inhibitors: inhibitors of human PLC-gamma1. shares compounds with PLCg1 inh. purified PLC-gamma1, fluorogenic substrate, fluorescence. inhibition, % at 12.3 µM. hit rate 3.1% among 3,300
# PLCbeta3 conf – human PLC-beta3 inhibition, confirmation; hit rate 1% among 3,300; AID 743261; inhibition, % at 12.3 µM; purified PLC-beta3, fluorogenic substrate fluorescence; shares compounds with PLCg1 inh; in the data active means inhibition above about 11%
# The depositor's hits bear a star; / = no result shown. Unless noted, no stated cut-off is given here; in the data, active means inhibition above about 9.5%; inactive means the rest.
SMILES,Arrestin-AP2 inh,proCasp3 act,proCasp7 act,PLCb3 inh,HGIII-sPLA2 inh,PLCg1 inh,PLCgamma1 ctr,PLCbeta3 conf
O=C(N[C@H](C(=O)N1CCC[C@H]1C(=O)NCCc1ccccc1Cl)C1CCCCC1)c1cccs1,/,/,/,8,-13,9.9*,2,-4
Fc1cccc(Cl)c1CN1CCN(c2ncc(Cc3ccccc3)cn2)CC1,/,/,/,-2,5,0,/,/
O[C@@H](Cc1ccccc1)[C@@H](/C=C/c1ccccc1)NCCc1ccccc1,/,/,/,-2,-3,3,/,/
CN1CCN(c2ncnc3c2ncn3[C@H]2CN(Cc3cccnc3)C[C@@H](CO)O2)CC1,/,/,/,0,2,0,/,/
O=C(NN=Cc1c(O)ccc2ccccc12)c1ccncc1,4,/,/,-173,-4,-143,/,/
O=C(NCc1ccco1)c1ccc(Br)c(S(=O)(=O)N2CCCCC2)c1,1,3,-2,9,-24,11*,-2,1
Cc1ccc(Oc2ccc(/C=N/O)cn2)cc1,1,2,1,1,5,14*,-2,2
Fc1ccccc1Cn1ccc2ccc(-c3ccc4ccn(Cc5ccccc5)c4c3)cc21,/,/,/,-39,3,-36,/,/
CC1=C(C(=O)OC(C)C)C(C2CC=CCC2)NC(=O)N1 (stereo not given),1,0,0,3,5,12*,-4,0
CCOC(=O)[C@]12CCCC=C1N(Cc1cccc3ccccc13)C(=O)[C@H](CC(=O)NCc1cccs1)C2,/,/,/,3,-17,1,/,/
COc1ccccc1/C=C1/C(=O)N(c2ccccc2)N=C1C,6,10,-4,0,10,28*,-7,-3
O=C1[C@@H](c2ccccc2)CC[C@@H]2C=CC[C@H]3CCN1[C@@H]32,/,/,/,0,0,0,/,/
COC(=O)N1CCCCC1c1cc(C(=O)NCc2ccccc2)no1 (stereo not given),/,/,/,2,5,10*,-1,-8
O=C(NCC(=O)N(c1cccnc1)C(C(=O)NC1CCCCC1)c1ccccc1F)c1ccco1 (stereo not given),-6,2,-6,5,3,11*,2,1
CN1/C(=C/C(=O)C2CCC2)Sc2ccccc21,10,-17,-20,10,-2,11*,0,2
COC(=O)[C@@H]1CCCN1C(=O)[C@@H](NC(=O)OC(C)(C)C)C(C)C,-5,8,-1,14*,8,8,-4,1
COc1ccc(Oc2c(Cl)cnn(CC(=O)C(c3ccccc3)c3ccccc3)c2=O)cc1,/,/,/,-3,-4,-2,/,/
O=C(NCc1ccccc1)C1C(c2ccccc2)=Nc2ccccc2N1C(=O)c1cccnc1 (stereo not given),/,/,/,-3,-9,0,/,/
CCOC(=O)N1CCC(NS(=O)(=O)c2ccc3c(c2)CCN3C(C)=O)CC1,2,7,-2,6,2,12*,-7,-4
C=CCC[C@H](Cc1ccc(F)cc1)C(=O)OC[C@H](Cc1c[nH]c2ccccc12)NC(=O)[C@@H](CC=C)CC(=O)N[C@H](CO)Cc1ccccc1,1,5,19,-3,-106,12*,5,-1
Clc1ccc(-c2c[n+](Cc3ccc(Cl)cc3Cl)c3n2CCCCC3)cc1,36,0,6,6,7,11*,-2,0
COc1ccc(S(C)(=O)=O)cc1S(C)(=O)=O,0,-8,14,8,14,9.5*,-5,-2
O=C(CC1Sc2ccccc2NC1=O)Nc1cccc(C(=O)O)c1 (stereo not given),11,6,-7,10,1,12*,4,2
COc1ccccc1CN1C(=O)CNC1=S,-25,1,-5,/,/,/,/,/
Cc1cc(S(=O)(=O)N2CCCCC2)ccc1OCC(=O)N1CCOCC1,4,4,0,-1,-3,0,/,/
SMILES,Arrestin-AP2 inh,proCasp3 act,proCasp7 act,PLCb3 inh,HGIII-sPLA2 inh,PLCg1 inh,PLCgamma1 ctr,PLCbeta3 conf
CCCCNC(=O)C[C@H]1C[C@@]2(C(=O)OC)C(=C[C@H](C(C)C)O[C@@H]2C2CC2)N(CCC2=CCCCC2)C1=O,/,/,/,5,0,0,/,/
COc1ccc(S[C@]2(C(=O)N3CCN(c4ncccn4)CC3)CC(=O)N(C(=O)C3CC3)[C@@H]2c2ccc(OC)cc2)cc1,/,/,/,2,-4,3,/,/
CN(C)c1cccc(/C=C2\CC3(OC(=O)c4ccccc4)CCCN2C3)c1 (stereo not given),/,/,/,-11,14,0,/,/
Cc1ccc(NC(=O)CSc2ccccc2)cc1S(=O)(=O)N1CCOCC1,-1,/,/,-2,-12,12*,-32,-3
CC(C)(C)c1cc(CN2CCC(O)CC2)cc(C(C)(C)C)c1O,-11,-3,5,2,11,11*,-4,-22
COC(=O)[C@]12C[C@H](CC(=O)NCCCCc3ccccc3)C(=O)N(Cc3cccc4ccccc34)C1=C[C@H](C(C)C)O[C@@H]2C1CC1,/,/,/,2,-11,13*,-1,-6
COc1ccccc1NS(=O)(=O)c1ccc(NN=C2CCCCC2)c([N+](=O)[O-])c1,-10,1,-2,7,-8,11*,5,6
O=C(NCCc1ccccn1)c1ccc(OC2CCN(Cc3ccccn3)CC2)cc1,-7,8,-8,-5,8,2,/,/
C[C@H]1[C@@H](NC(=O)c2ccc(Cl)c(C(F)(F)F)c2)CC[C@@]23CCCN2C(=O)CCC[C@@H]13,/,/,/,-4,4,6,/,/
COc1cccc(Nc2nc(C(N)Cc3ccc(Cl)cc3)cs2)n1 (stereo not given),/,/,/,2,10,9.5*,-3,-2
CN1CCOc2c1cnn(CCO)c2=O,/,/,/,-49,1,-35,/,/
COc1ccc(-c2cnnc(N/N=C/c3ccc(-c4ccc([N+](=O)[O-])cc4)o3)n2)cc1,1,/,/,-2,-1,-2,/,/
CSc1c(N(C)C)c(=O)c1=S,/,/,/,2,13,2,/,/
Fc1ccc(-c2cc(-c3cccs3)cc(-c3ccccc3)n2)cc1,-9,-6,2,-3,-2,14*,5,0
Cc1ccc(C2=CCN(C)C(=O)N2c2ccc(Br)cc2)cc1,/,/,/,-3,6,4,/,/
Cc1ccc(-c2c[n+](CC(=O)Nc3ccccc3C)c3n2CCC3)cc1,22,-6,11,-5,14,9.8*,-1,2
CCN(CCn1cccn1)Cc1nc(Cc2cccc(F)c2)no1,17,-1,4,2,-1,-1,/,/

# Bioassay records deposited in PubChem by several laboratories.
